Assay results taken from ChEMBL document CHEMBL1150327, “E,E-2-Benzylidene-6-(nitrobenzylidene)cyclohexanones: syntheses, cytotoxicity and an examination of some of their electronic, steric, and hydrophobic properties” (Bioorg Med Chem, 2008).
Calls of active or inactive are those of the source. The calls are words filed in the database; no cut-off is given here.

Columns and labels:
[1] = Cytotoxicity against human Molt4/C8 cells after 72 hrs; type: functional, cell-based; conditions: MOLT-4, 72 h
Method in brief: (§1)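 Compounds tested over a range of concentrations on cells in RPMI 1640 medium at 37 °C for 72 h. IC50 taken as the concentration inhibiting cell growth by 50%.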

[2] = Lipophilicity, log P of the compound; type: physicochemical; conditions: calculated
Method in brief: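 Calculated logP, generated with the JME molecular editor rather than measured.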

L1210 = assay: Cytotoxicity against mouse L1210 cells after 48 hrs; type: functional, cell-based; conditions: L1210, 48 h
Method in brief: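 Murine L1210 lymphoid leukemia cells exposed to graded compound concentrations in RPMI 1640 at 37 °C for 48 h. IC50 is the concentration giving 50% growth inhibition.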

CCRF-CEM = assay: Cytotoxicity against human CEM cells after 72 hrs; type: functional, cell-based; method in brief: as §1
Liver = assay: Stimulation of respiration in rat liver mitochondria; type: functional
Method in brief: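 Liver mitochondria isolated from rats anesthetized with isoflurane and decapitated. Oxygen consumption measured by polarography. Compound tested at 10 μM, with a DMSO solvent control (4 μL). Differences judged against standard deviations.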

Compound | IC50 [1] | logP [2] | IC50 (L1210) | IC50 (CCRF-CEM) | Activity (Liver)
O=C1/C(=C/c2ccc(F)cc2)CCC/C1=C\c1ccc([N+](=O)[O-])cc1 | 17.1 µM | 5.08 | 26.8 µM | 18.6 µM | –
COc1ccc(/C=C2\CCC/C(=C\c3ccc([N+](=O)[O-])cc3)C2=O)cc1 | 300 µM | 4.98 | 240 µM | 250 µM | –
O=C1/C(=C/c2ccc(Cl)cc2)CCC/C1=C\c1ccccc1[N+](=O)[O-] | 3.86 µM | 5.38 | 9.38 µM | 1.75 µM | –
O=C1CCCC/C1=C\c1cccc([N+](=O)[O-])c1 | 8.28 µM | – | 50.1 µM | 8.12 µM | –
COc1cc(/C=C2\CCC/C(=C\c3ccccc3[N+](=O)[O-])C2=O)cc(OC)c1OC | 0.702 µM | 4.33 | 1.52 µM | 0.402 µM | Active
Cc1ccc(/C=C2\CCC/C(=C\c3ccc([N+](=O)[O-])cc3)C2=O)cc1 | 8.44 µM | 5.38 | 8.16 µM | 8.53 µM | –
O=C1CCCC/C1=C\c1ccccc1[N+](=O)[O-] | 33.3 µM | – | 23.8 µM | 36.4 µM | –
O=C1/C(=C/c2ccc(Cl)cc2)CCC/C1=C\c1ccc([N+](=O)[O-])cc1 | 9.12 µM | 5.61 | 9.41 µM | 8.18 µM | –
O=C1CCCC/C1=C\c1ccc([N+](=O)[O-])cc1 | 13.9 µM | – | 46.5 µM | 19.3 µM | –
COc1ccc(/C=C2\CCC/C(=C\c3cccc([N+](=O)[O-])c3)C2=O)cc1 | 7.98 µM | 4.96 | 29.5 µM | 8.22 µM | –
O=C1/C(=C/c2ccccc2)CCC/C1=C\c1ccc([N+](=O)[O-])cc1 | 8.35 µM | 4.93 | 9.8 µM | 9.32 µM | –
CN(C)c1ccc(/C=C2\CCC/C(=C\c3cccc([N+](=O)[O-])c3)C2=O)cc1 | 10.9 µM | 5.01 | 156 µM | 11.7 µM | –
O=C1/C(=C/c2ccc(F)cc2)CCC/C1=C\c1ccccc1[N+](=O)[O-] | 1.87 µM | 4.86 | 8.4 µM | 1.51 µM | –
O=C1/C(=C/c2ccc(Cl)cc2)CCC/C1=C\c1cccc([N+](=O)[O-])c1 | 2.02 µM | 5.58 | 9.16 µM | 1.75 µM | –
O=C1/C(=C/c2ccccc2)CCC/C1=C\c1ccccc1[N+](=O)[O-] | 1.48 µM | 4.7 | 4.84 µM | 0.925 µM | –
Cc1ccc(/C=C2\CCC/C(=C\c3cccc([N+](=O)[O-])c3)C2=O)cc1 | 9.53 µM | 5.35 | 41.8 µM | 10.1 µM | –
CN(C)c1ccc(/C=C2\CCC/C(=C\c3ccccc3[N+](=O)[O-])C2=O)cc1 | 122 µM | 4.8 | 164 µM | 168 µM | –
O=C1/C(=C/c2ccc(F)cc2)CCC/C1=C\c1cccc([N+](=O)[O-])c1 | 5.12 µM | 5.06 | 16.3 µM | 5.05 µM | –
CN(C)c1ccc(/C=C2\CCC/C(=C\c3ccc([N+](=O)[O-])cc3)C2=O)cc1 | > 500 µM | 5.03 | > 500 µM | > 500 µM | –
COc1ccc(/C=C2\CCC/C(=C\c3ccccc3[N+](=O)[O-])C2=O)cc1 | 8.9 µM | 4.76 | 42.4 µM | 7.45 µM | –
COc1cc(/C=C2\CCC/C(=C\c3ccc([N+](=O)[O-])cc3)C2=O)cc(OC)c1OC | 6.42 µM | 4.56 | 6.97 µM | 4.61 µM | Active
COc1cc(/C=C2\CCC/C(=C\c3cccc([N+](=O)[O-])c3)C2=O)cc(OC)c1OC | 44 µM | 4.53 | 42.2 µM | 45.2 µM | –
O=C1/C(=C/c2ccccc2)CCC/C1=C\c1cccc([N+](=O)[O-])c1 | 1.7 µM | 4.9 | 9.44 µM | 2.29 µM | –
Cc1ccc(/C=C2\CCC/C(=C\c3ccccc3[N+](=O)[O-])C2=O)cc1 | 7.52 µM | 5.15 | 7.77 µM | 6.09 µM | –
